Results taken from ChEMBL document CHEMBL1123479, “Substituted 1,3,4-thiadiazoles with anticonvulsant activity. 2. Aminoalkyl derivatives” (J Med Chem, 1986).

Experiments:
[1] = species: Mus musculus; experiment: Compound was evaluated for anticonvulsant activity in mice against metrazole seizures; assay type: functional
Summary of the method: (§1)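 Mouse screen with oral dosing; the ED50 is given in mg/kg, po. Signs of sedation, ataxia, loss of righting reflex and death were noted after oral dosing before anticonvulsant testing.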

[2] = species: Mus musculus; experiment: Compound was evaluated for anticonvulsant activity in mice against electroshock seizures; assay type: functional; summary of the method: as §1
[3] = tested on: Mus musculus; experiment: Compound was evaluated for inhibition of hind limb tonus (anticonvulsant activity) in mouse maximal metrazole seizures (MMS) after peroral administration; assay type: functional; details: Hindlimb, po
[4] = species: Mus musculus; experiment: Compound was evaluated for inhibition of hind limb tonus (anticonvulsant activity) in mouse; assay type: functional, Hindlimb
Summary of the method: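 Maximal electroshock in mice, ip dosing. The ED50 (mg/kg) is for blocking hind limb tonic extension at each compound's time of peak effect, which was determined in min. 95% confidence limits are reported.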

[5] = species: Mus musculus; experiment: Compound was evaluated for inhibition of hind limb tonus (anticonvulsant activity ) in mouse; assay type: functional, Hindlimb
Summary of the method: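 Maximal electroshock in mice, scoring abolition of hind-limb tonic extension. Compound given ip and tested at its time of peak effect. ED50 in mg/kg reported with 95% confidence limits.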

[6] = Compound was tested for rotarod test in mice and TD50 value at which 50% of trained animals fall off rotarod was reported; assay type: organism-based; details: mouse, in vivo
Summary of the method: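 Mice trained on the rotorod, then dosed po (tested at 1 h) or ip (tested at time of peak anticonvulsant effect). Neurotoxicity scored as falling off the rod.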

Row | Compound | ED50 [1] [mg/kg] | ED50 [2] [mg/kg] | further results
1 | Cc1ccccc1NCc1nnc(-c2ccccc2-c2ccccc2)s1 | > 200 | > 200 | –
2 | CCCCCCOc1ccccc1-c1nnc(CN)s1 | – | 34 | –
3 | NCc1nnc(-c2ccccc2-c2ccccc2)s1 | – | – | ED50 [3]: 20 mg/kg; Peak effect time [4]: 10 min
4 | CC(N)c1nnc(-c2ccccc2-c2ccccc2)s1 (centres undefined) | 32 | 21 | –
5 | CNCc1nnc(-c2ccccc2-c2ccccc2)s1 | 20 | 25 | –
6 | c1ccc(CNCc2nnc(-c3ccccc3-c3ccccc3)s2)cc1 | 29 | 37 | –
7 | NCCCc1nnc(-c2ccccc2-c2ccccc2)s1 | > 200 | > 200 | –
8 | CCCCCCOc1ccccc1-c1nnc(CNC)s1 | – | 44 | –
9 | CN(C)Cc1nnc(-c2ccccc2-c2ccccc2)s1 | 35 | 32 | –
10 | CNCc1nnc(-c2ccccc2)s1 | > 200 | > 200 | –
11 | CC(C)NCc1nnc(-c2ccccc2-c2ccccc2)s1 | 35 | 23 | –
12 | NC(=O)N1c2ccccc2C=Cc2ccccc21 [CARBAMAZEPINE] | – | – | Peak effect time [4]: 20 min
13 | O=C1NC(=O)C(c2ccccc2)(c2ccccc2)N1 [PHENYTOIN] | – | – | Peak effect time [5]: 60 min
14 | NCc1nnc(Cc2ccccc2)s1 | 200 | 110 | –
15 | NCCc1nnc(-c2ccccc2-c2ccccc2)s1 | 68 | 50 | –
16 | NCc1nnc(Cc2ccccc2-c2ccccc2)s1 | – | 30 | –
17 | CCC1(c2ccccc2)C(=O)NC(=O)NC1=O [PHENOBARBITAL] | – | – | TD50 [6]: 86 mg/kg; Peak effect time [5]: 30 min
